Publication PMC10494472 (Saudi Pharmaceutical Journal : SPJ, 2023)

Tests used:
Format in all cases: biochemical
[1] = target: α-glucosidase (maltase) (Saccharomyces cerevisiae, UniProt P53341); test: α-glucosidase inhibition assay
[2] = target: XO (Bos taurus, UniProt P80457); test: XO inhibition assay
[3] = target: FAS from chicken liver (Gallus gallus, UniProt P12276); test: FAS inhibition assay
Procedure, shortened: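 Chicken liver FAS (10 µg) with test compound (10–200 µg/mL) in 100 mM potassium phosphate buffer containing 1 mM dithiothreitol, 1 mM EDTA, 10 µM malonyl-CoA, 3 µM acetyl-CoA and 35 µM NADPH. Activity was followed at 37 °C as the change in NADPH absorbance at 340 nm. The blank omitted the enzyme.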

Chain of α-glucosidase (maltase) (P53341 whole entry): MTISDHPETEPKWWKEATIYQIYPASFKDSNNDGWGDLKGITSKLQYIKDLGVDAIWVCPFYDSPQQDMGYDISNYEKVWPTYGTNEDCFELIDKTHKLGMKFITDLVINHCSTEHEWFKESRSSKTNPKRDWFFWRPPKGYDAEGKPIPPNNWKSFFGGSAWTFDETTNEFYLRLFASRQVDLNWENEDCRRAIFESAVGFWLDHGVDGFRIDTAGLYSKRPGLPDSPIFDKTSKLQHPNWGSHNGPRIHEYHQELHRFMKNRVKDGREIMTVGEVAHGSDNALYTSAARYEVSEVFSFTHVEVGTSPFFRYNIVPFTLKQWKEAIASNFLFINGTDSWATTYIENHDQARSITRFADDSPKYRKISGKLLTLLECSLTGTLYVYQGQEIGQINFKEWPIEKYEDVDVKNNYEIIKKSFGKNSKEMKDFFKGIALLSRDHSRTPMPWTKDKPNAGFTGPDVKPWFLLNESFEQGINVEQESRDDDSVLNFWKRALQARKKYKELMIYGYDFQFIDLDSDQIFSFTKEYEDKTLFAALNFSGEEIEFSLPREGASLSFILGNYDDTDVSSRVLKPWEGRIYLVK
Chain of FAS from chicken liver (P12276 whole entry): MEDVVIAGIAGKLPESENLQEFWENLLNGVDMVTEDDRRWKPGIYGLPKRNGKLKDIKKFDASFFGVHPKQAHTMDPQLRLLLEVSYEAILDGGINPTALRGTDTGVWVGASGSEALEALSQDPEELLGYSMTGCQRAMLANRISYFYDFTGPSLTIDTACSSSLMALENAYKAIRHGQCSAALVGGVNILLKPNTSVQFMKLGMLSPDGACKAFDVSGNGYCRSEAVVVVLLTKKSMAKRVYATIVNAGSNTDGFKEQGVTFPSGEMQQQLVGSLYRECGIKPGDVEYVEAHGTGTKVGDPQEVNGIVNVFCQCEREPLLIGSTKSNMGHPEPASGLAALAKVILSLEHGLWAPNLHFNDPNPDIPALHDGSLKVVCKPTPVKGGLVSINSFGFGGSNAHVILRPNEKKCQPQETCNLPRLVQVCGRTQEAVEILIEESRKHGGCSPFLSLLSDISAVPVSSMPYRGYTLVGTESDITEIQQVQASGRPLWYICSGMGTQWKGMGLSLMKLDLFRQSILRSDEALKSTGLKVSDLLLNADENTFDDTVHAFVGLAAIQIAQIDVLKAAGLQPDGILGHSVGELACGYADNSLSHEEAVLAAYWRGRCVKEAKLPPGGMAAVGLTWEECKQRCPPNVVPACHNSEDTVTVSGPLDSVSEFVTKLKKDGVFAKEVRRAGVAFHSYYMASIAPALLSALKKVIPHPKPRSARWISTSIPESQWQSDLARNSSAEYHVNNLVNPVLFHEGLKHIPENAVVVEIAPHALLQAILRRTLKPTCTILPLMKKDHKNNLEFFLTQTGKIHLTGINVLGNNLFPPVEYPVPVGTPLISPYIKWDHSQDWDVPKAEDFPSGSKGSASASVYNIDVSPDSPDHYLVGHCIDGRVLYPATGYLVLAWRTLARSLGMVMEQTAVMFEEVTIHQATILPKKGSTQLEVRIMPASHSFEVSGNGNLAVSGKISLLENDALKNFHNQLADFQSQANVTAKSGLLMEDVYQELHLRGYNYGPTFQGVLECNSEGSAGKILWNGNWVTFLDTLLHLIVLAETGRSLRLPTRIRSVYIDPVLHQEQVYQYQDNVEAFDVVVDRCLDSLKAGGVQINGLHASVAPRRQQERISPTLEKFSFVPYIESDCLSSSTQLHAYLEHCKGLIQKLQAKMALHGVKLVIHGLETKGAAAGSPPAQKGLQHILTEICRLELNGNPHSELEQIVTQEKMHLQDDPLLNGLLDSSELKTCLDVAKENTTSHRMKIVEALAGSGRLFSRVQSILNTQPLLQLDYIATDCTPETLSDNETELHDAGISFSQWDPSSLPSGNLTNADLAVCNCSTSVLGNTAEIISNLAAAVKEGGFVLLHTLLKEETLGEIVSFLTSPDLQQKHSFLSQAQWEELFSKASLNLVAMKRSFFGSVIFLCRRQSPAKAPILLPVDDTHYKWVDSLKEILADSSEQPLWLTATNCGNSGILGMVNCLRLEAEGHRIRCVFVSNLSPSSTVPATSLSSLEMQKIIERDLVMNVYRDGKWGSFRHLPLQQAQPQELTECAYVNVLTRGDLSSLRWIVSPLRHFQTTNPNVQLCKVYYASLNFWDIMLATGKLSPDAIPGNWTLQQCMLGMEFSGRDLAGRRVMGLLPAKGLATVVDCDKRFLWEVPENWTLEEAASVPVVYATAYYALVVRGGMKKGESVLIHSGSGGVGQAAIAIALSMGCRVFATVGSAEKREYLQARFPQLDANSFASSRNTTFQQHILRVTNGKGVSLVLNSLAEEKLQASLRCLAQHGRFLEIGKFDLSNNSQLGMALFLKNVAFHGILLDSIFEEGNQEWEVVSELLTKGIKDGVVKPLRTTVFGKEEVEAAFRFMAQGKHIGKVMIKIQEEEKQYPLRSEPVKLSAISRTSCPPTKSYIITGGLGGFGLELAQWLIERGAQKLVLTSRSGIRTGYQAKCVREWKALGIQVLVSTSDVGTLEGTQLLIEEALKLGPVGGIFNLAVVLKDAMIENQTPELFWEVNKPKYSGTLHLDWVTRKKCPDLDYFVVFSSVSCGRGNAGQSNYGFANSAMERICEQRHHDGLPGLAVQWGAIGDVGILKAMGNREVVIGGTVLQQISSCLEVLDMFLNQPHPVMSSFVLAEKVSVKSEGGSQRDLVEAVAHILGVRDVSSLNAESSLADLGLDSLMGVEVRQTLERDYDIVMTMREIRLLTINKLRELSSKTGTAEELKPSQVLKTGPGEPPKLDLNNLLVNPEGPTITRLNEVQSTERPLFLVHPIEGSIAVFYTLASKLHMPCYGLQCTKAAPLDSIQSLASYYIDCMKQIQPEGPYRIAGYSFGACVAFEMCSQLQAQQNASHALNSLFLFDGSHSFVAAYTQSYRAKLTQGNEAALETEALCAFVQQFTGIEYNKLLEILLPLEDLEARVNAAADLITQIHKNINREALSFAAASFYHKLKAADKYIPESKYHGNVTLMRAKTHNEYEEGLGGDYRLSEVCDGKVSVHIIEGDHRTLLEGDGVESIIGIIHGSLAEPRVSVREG
Chain of XO (P80457 whole entry): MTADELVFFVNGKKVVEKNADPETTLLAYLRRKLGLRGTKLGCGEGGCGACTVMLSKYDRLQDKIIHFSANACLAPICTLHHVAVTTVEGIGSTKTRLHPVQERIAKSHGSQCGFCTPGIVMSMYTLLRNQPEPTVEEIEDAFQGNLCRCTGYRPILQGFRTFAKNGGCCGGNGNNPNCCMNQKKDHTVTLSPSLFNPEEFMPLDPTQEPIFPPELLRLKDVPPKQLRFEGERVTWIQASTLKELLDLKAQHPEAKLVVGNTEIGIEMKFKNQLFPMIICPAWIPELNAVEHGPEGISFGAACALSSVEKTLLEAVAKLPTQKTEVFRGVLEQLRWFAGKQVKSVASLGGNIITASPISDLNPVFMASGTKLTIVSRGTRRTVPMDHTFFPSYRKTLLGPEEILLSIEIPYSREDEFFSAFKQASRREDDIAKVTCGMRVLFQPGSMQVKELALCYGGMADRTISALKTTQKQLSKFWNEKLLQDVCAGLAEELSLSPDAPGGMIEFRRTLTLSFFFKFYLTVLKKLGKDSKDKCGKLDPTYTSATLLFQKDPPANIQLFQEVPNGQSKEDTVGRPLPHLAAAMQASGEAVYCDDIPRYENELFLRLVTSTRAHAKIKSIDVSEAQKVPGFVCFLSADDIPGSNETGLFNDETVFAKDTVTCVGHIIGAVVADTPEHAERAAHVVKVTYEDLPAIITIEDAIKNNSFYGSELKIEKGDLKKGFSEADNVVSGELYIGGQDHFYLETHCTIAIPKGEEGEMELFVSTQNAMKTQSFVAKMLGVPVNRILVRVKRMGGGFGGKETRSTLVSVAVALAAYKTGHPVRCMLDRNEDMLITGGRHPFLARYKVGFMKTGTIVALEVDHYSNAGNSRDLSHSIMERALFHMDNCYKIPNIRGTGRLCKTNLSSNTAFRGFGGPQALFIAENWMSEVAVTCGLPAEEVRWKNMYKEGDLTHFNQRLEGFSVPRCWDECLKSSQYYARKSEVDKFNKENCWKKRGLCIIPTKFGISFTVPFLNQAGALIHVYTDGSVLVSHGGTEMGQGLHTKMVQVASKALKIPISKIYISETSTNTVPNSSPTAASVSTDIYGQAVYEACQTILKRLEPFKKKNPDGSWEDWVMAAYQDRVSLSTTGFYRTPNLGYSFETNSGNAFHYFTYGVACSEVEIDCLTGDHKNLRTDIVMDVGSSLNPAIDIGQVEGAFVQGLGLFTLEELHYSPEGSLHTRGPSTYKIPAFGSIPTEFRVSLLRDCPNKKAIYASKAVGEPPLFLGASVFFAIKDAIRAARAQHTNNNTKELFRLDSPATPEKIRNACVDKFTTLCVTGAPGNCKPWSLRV

| Structure (SMILES) | IC50 [1] [µM] | IC50 [2] [µM] | IC50 [3] [µM] |
| --- | --- | --- | --- |
| C=C(C)[C@@H]1CC[C@]2(C)CC[C@]3(C)[C@H](CC[C@@H]4[C@@]5(C)CC[C@H](O)C(C)(C)[C@@H]5CC[C@]43C)[C@@H]12 [Compound 1, lupeol] | 101 | 109 | 98.3 |
| C=C(C)[C@@H]1CC[C@]2(CO)CC[C@]3(C)[C@H](CC[C@@H]4[C@@]5(C)CC[C@H](O)C(C)(C)[C@@H]5CC[C@]43C)[C@@H]12 [Compound 2, betulin] | 88 | 69.9 | 63.2 |
| COc1ccc(-c2cc(=O)c3c(O)cc(O)c(-c4cc(-c5cc(=O)c6c(O)cc(O)cc6o5)ccc4O)c3o2)cc1 [Compound 3, podocarpusflavone A] |  |  | 43.6 |
| O=c1cc(-c2ccc(O)c(-c3c(O)cc(O)c4c(=O)cc(-c5ccc(O)cc5)oc34)c2)oc2cc(O)cc(O)c12 [Compound 4, amentoflavone] | 92.8 |  | 75 |
